{"source": "paper PMC9352467", "about": "(Neoplasia (New York, N.Y.), 2022)", "key": {"HCT-116": {"test_system": "HCT-116", "experiment": "Cell viability assay", "assay_type": "cell-based, Human"}, "RKO": {"test_system": "RKO", "experiment": "Cell viability assay", "assay_type": "cell-based, Human"}, "Panc 02.03": {"test_system": "Panc 02.03", "experiment": "Cell viability assay", "assay_type": "cell-based", "conditions": "Homo sapiens, Panc 02.03, 72 h, read-out: IC50 (mean ± SD)"}, "SW620": {"test_system": "SW620", "experiment": "Cell viability assay", "assay_type": "cell-based", "conditions": "Homo sapiens, SW-620, 72 h, read-out: IC50 (mean ± SD)"}, "HGC-27": {"test_system": "HGC-27", "experiment": "Cell viability assay", "assay_type": "cell-based", "conditions": "Homo sapiens, HGC-27, 72 h, read-out: IC50 (mean ± SD)"}, "NCI-H226": {"test_system": "NCI-H226", "experiment": "Cell viability assay", "assay_type": "cell-based", "conditions": "Homo sapiens, NCI-H226, 72 h, read-out: IC50 (mean ± SD)"}, "NOMO-1": {"test_system": "NOMO-1", "experiment": "Cell viability assay", "assay_type": "cell-based", "conditions": "Homo sapiens, NOMO-1, 72 h, read-out: IC50 (mean ± SD)"}, "G-361": {"test_system": "G-361", "experiment": "Cell viability assay", "assay_type": "cell-based", "conditions": "Homo sapiens, G-361, 72 h, read-out: IC50 (mean ± SD)"}, "PC-3": {"test_system": "PC-3", "experiment": "Cell viability assay", "assay_type": "cell-based", "conditions": "Homo sapiens, PC-3, 72 h, read-out: IC50 (mean ± SD)"}, "TOV-112D": {"test_system": "TOV-112D", "experiment": "Cell viability assay", "assay_type": "cell-based", "conditions": "Homo sapiens, TOV112D, 72 h, read-out: IC50 (mean ± SD)"}, "SW480": {"test_system": "SW480", "experiment": "Cell viability assay", "assay_type": "cell-based", "conditions": "Homo sapiens, SW480, 72 h, read-out: IC50 (mean ± SD)"}, "HT-29": {"test_system": "HT-29", "experiment": "Cell viability assay", "assay_type": "cell-based", "conditions": "Homo sapiens, HT-29, 72 h, read-out: IC50 (mean ± SD)"}, "MV-4-11": {"test_system": "MV-4-11", "experiment": "Cell viability assay", "assay_type": "cell-based", "conditions": "Homo sapiens, MV4-11, 72 h, read-out: IC50 (mean ± SD)"}, "Capan-1": {"test_system": "Capan-1", "experiment": "Cell viability assay", "assay_type": "cell-based", "conditions": "Homo sapiens, CAPAN-1, 72 h, read-out: IC50 (mean ± SD)"}, "MIA PaCa-2": {"test_system": "MIA PaCa-2", "experiment": "Cell viability assay", "assay_type": "cell-based", "conditions": "Homo sapiens, MIA PaCa-2, 72 h, read-out: IC50 (mean ± SD)"}, "SUIT-2": {"test_system": "SUIT-2", "experiment": "Cell viability assay", "assay_type": "cell-based", "conditions": "Homo sapiens, SUIT-2, 72 h, read-out: IC50 (mean ± SD)"}, "CHL-1": {"test_system": "CHL-1", "experiment": "Cell viability assay", "assay_type": "cell-based", "conditions": "Homo sapiens, CHL-1, 72 h, read-out: IC50 (mean ± SD)"}, "DU 145": {"test_system": "DU 145", "experiment": "Cell viability assay", "assay_type": "cell-based", "conditions": "Homo sapiens, DU-145, 72 h, read-out: IC50 (mean ± SD)"}, "LNCaP": {"test_system": "LNCaP", "experiment": "Cell viability assay", "assay_type": "cell-based", "conditions": "Homo sapiens, 72 h, read-out: IC50 (mean ± SD)"}, "KG-1": {"test_system": "KG-1", "experiment": "Cell viability assay", "assay_type": "cell-based", "conditions": "Homo sapiens, KG-1, 72 h, read-out: IC50 (mean ± SD)"}, "HCT 15": {"test_system": "HCT 15", "experiment": "Cell viability assay", "assay_type": "cell-based", "conditions": "Homo sapiens, HCT-15, 72 h, read-out: IC50 (mean ± SD)"}, "NCI-N87": {"test_system": "NCI-N87", "experiment": "Cell viability assay", "assay_type": "cell-based", "conditions": "Homo sapiens, NCI-N87, 72 h, read-out: IC50 (mean ± SD)"}, "OVCAR-8": {"test_system": "OVCAR-8", "experiment": "Cell viability assay", "assay_type": "cell-based", "conditions": "Homo sapiens, OVCAR-8, 72 h, read-out: IC50 (mean ± SD)"}, "[1]": {"test_system": "panel of 28 human cancer cell lines", "experiment": "Cell viability assay, whole panel", "assay_type": "cell-based", "conditions": "72 h, read-out: Average IC50 over the cell line panel"}, "COLO 205": {"test_system": "COLO 205", "experiment": "Cell viability assay", "assay_type": "cell-based", "conditions": "Homo sapiens, COLO 205, 72 h, read-out: IC50 (mean ± SD)"}, "HCT-116 and RKO cells": {"test_system": "HCT-116 and RKO cells", "experiment": "Western blotting of neddylation, CRLs substrates and DNA damage markers", "assay_type": "cell-based, Human", "conditions": "24 h", "how_it_was_run": "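HCT-116 and RKO cells were treated with test compound or a reference NAE inhibitor; DNA damage markers (γH2AX, p-Chk1 Ser317, p-Chk2 T68) were read after 24 h. Lysis was in SDS buffer (50 mM Tris-HCl pH 6.8, 2% SDS, 100 mM DTT) with 10 min boiling. Lysates were run on 10% gels at 150 V for 1 h, blocked in 5% milk/TBST, and probed with primaries at 1:1000 and HRP secondaries. Three repeats.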"}, "Jurkat, Clone E6-1": {"test_system": "Jurkat, Clone E6-1", "experiment": "Cell viability assay", "assay_type": "cell-based", "conditions": "Homo sapiens, 72 h, read-out: IC50 (mean ± SD)"}, "THP-1": {"test_system": "THP-1", "experiment": "Cell viability assay", "assay_type": "cell-based", "conditions": "Homo sapiens, THP-1, 72 h, read-out: IC50 (mean ± SD)"}, "SW48": {"test_system": "SW48", "experiment": "Cell viability assay", "assay_type": "cell-based", "conditions": "Homo sapiens, SW48, 72 h, read-out: IC50 (mean ± SD)"}, "[2]": {"experiment": "Plasma pharmacokinetic studies", "assay_type": "in vivo, Sprague-Dawley (SD) rats", "conditions": "male, Sprague-Dawley, rat, 3 mg/kg", "how_it_was_run": "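Male Sprague-Dawley rats (200–250 g) were fasted 12 h and dosed with test compound or reference at 1 mg/kg i.v. or 3 mg/kg p.o. The i.v. vehicle was DMSO/EtOH/PEG300/NaCl (5/5/40/50); the p.o. vehicle was DMSO/0.5% HPMC (5/95). Blood was sampled over time and assayed by LC/MS/MS. Three animals per time point; non-compartmental analysis.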"}, "[3]": {"conditions": "1 mg/kg i.v.; SD rats plasma; ref [25]; cited from earlier work"}}, "note": "Marks after values point to notes of the source that are not given here.", "data": [{"smiles": "CCOc1cccc(F)c1C#Cc1cn([C@@H]2O[C@H](CNS(N)(=O)=O)[C@@H](O)[C@H]2O)c2ncnc(N)c12", "note": "[TAS4464]", "values": [{"measurement": "sensitivity of cell proliferation", "setting": "HCT-116; HCT-116, Supplemental Figure 1b", "result": "profoundly sensitive"}, {"measurement": "sensitivity of cell proliferation", "setting": "RKO; Supplemental Figure 1b", "result": "profoundly sensitive"}]}, {"smiles": "NS(=O)(=O)OC[C@@H]1C[C@@H](n2ccc3c(N[C@H]4CCc5ccccc54)ncnc32)C[C@@H]1O", "note": "[MLN4924]", "values": [{"measurement": "IC50", "setting": "Panc 02.03", "result": "356 ± 39.1", "unit": "nM"}, {"measurement": "IC50", "setting": "SW620", "result": "5550 ± 2370", "unit": "nM"}, {"measurement": "IC50", "setting": "HCT-116; Homo sapiens, HCT-116, 72 h, read-out: IC50 (mean ± SD)", "result": "60.8 ± 11.7", "unit": "nM"}, {"measurement": "IC50", "setting": "HGC-27", "result": "98.5 ± 28.3", "unit": "nM"}, {"measurement": "IC50", "setting": "NCI-H226", "result": "1040 ± 624", "unit": "nM"}, {"measurement": "IC50", "setting": "NOMO-1", "result": "627 ± 77.8", "unit": "nM"}, {"measurement": "IC50", "setting": "G-361", "result": "1430 ± 684", "unit": "nM"}, {"measurement": "IC50", "setting": "PC-3", "result": "2430 ± 1050", "unit": "nM"}, {"measurement": "IC50", "setting": "TOV-112D", "result": "229 ± 104", "unit": "nM"}, {"measurement": "IC50", "setting": "SW480", "result": "1090 ± 91.7", "unit": "nM"}, {"measurement": "IC50", "setting": "HT-29", "result": "296 ± 32.3", "unit": "nM"}, {"measurement": "IC50", "setting": "MV-4-11", "result": "121 ± 1.79", "unit": "nM"}, {"measurement": "IC50", "setting": "Capan-1", "result": "96.5 ± 10.1", "unit": "nM"}, {"measurement": "IC50", "setting": "MIA PaCa-2", "result": "109 ± 16.1", "unit": "nM"}, {"measurement": "IC50", "setting": "SUIT-2", "result": "204 ± 29.1", "unit": "nM"}, {"measurement": "IC50", "setting": "CHL-1", "result": "320 ± 122", "unit": "nM"}, {"measurement": "IC50", "setting": "DU 145", "result": "86.5 ± 15.1", "unit": "nM"}, {"measurement": "IC50", "setting": "LNCaP", "result": "52.5 ± 13.4", "unit": "nM"}, {"measurement": "IC50", "setting": "KG-1", "result": "936 ± 258", "unit": "nM"}, {"measurement": "IC50", "setting": "HCT 15", "result": "294 ± 80.3", "unit": "nM"}, {"measurement": "IC50", "setting": "NCI-N87", "result": "865 ± 77.5", "unit": "nM"}, {"measurement": "IC50", "setting": "OVCAR-8", "result": "541 ± 64.2", "unit": "nM"}, {"measurement": "IC50", "setting": "[1]", "result": 647, "unit": "nM"}, {"measurement": "IC50", "setting": "COLO 205", "result": "54.2 ± 2.47", "unit": "nM"}, {"measurement": "DNA damage (γH2AX levels)", "setting": "HCT-116 and RKO cells", "result": "accumulation of DNA double-strand breaks"}, {"measurement": "IC50", "setting": "Jurkat, Clone E6-1", "result": "284 ± 95.6", "unit": "nM"}, {"measurement": "IC50", "setting": "THP-1", "result": "60.1 ± 32.2", "unit": "nM"}, {"measurement": "IC50", "setting": "SW48", "result": "79.5 ± 23.1", "unit": "nM"}, {"measurement": "bioavailability", "setting": "[2]; oral", "result": 12.4, "unit": "%"}, {"measurement": "AUC(0-t)", "setting": "[2]; po", "result": 208, "unit": "ng·h/mL"}, {"measurement": "Cmax", "setting": "[2]; po", "result": 64, "unit": "ng/mL"}, {"measurement": "Tmax", "setting": "[2]; po", "result": 0.92, "unit": "h"}, {"measurement": "half-life", "setting": "[2]; po", "result": 5.5, "unit": "h"}, {"measurement": "IC50", "setting": "RKO; Homo sapiens, 72 h, read-out: IC50 (mean ± SD)", "result": "150 ± 26.4", "unit": "nM"}, {"measurement": "AUClast", "setting": "[3]", "result": "560^a ng*h/mL"}, {"measurement": "CL", "setting": "[3]", "result": "29.70^a mL/min/kg"}, {"measurement": "T1/2", "setting": "[3]", "result": "0.71^a h"}, {"measurement": "Vss_obs", "setting": "[3]", "result": "1783^a mL/kg"}]}]}
